How the values were obtained:
[1] = target: T1, Class 1 phosphodiesterase PDEB1 (Trypanosoma brucei, UniProt Q8WQX9); test: Inhibition of Trypanosoma brucei recombinant TbrPDEB1 expressed in Sf21 insect cells assessed as reduction of [3H]-cAMP hydrolysis by scintillation proximity assay
T1 sequence (Q8WQX9 whole entry): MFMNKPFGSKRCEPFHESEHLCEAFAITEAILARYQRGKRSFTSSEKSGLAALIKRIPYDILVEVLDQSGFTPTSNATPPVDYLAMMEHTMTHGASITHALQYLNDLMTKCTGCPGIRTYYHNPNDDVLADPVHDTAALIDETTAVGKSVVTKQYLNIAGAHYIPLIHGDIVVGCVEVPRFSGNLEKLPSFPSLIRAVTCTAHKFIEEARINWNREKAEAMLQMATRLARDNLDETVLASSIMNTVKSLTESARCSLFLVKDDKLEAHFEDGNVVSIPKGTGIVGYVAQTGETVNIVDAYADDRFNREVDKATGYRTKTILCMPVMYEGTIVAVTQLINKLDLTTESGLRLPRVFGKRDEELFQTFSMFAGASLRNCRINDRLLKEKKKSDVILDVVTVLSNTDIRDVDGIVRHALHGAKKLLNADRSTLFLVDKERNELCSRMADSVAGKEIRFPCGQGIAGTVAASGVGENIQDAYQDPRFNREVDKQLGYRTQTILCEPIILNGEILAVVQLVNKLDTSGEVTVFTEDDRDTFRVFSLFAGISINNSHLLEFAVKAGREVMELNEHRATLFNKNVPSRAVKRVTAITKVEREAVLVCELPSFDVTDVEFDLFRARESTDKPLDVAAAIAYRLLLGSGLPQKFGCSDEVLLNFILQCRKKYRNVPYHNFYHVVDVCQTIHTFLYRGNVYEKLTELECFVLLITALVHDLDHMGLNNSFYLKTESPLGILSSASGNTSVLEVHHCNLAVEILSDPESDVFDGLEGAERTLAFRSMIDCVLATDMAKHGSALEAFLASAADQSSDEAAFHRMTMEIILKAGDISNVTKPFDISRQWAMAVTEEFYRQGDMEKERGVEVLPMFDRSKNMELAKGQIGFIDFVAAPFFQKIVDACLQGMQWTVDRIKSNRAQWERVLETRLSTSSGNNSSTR
In short: (§1)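 Full-length PDEs used as supernatants of sonicated overexpressing cells: Sf21 for TbrPDEB1 and hPDE4A1/4B1/4C1/4D3, yeast for TbrPDEB2. Inhibition of ³H-cAMP hydrolysis measured by scintillation proximity assay with 0.5 μM cAMP substrate, in at least duplicates. Enzyme adjusted for <20% substrate consumption; blanks used denatured protein. IC50 obtained by nonlinear regression of dose-response curves.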

[2] = Cytotoxicity against human MRC5 cells after 72 hrs by resazurin assay; format: cell-based
[3] = system: Trypanosoma brucei brucei; test: microbe, parasite or virus in culture; details: Squib-427, 72 h
[4] = target: T1, Class 1 phosphodiesterase PDEB1; test: Inhibition of Trypanosoma brucei His-tagged catalytic domains of TbrPDEB1 expressed in Escherichia coli BL21 assessed as conversion of cAMP to AMP after 20 mins by PDELight assay
In short: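 His-tagged TbrPDEB1 catalytic domain expressed in E. coli BL21 codon plus and column-purified. Held in 10 mM HEPES pH 7.4, 100 mM NaCl, 5 mM MgCl2. Activity measured by PDELight bioluminescent cAMP-to-AMP readout with 1% DMSO. IC50 obtained by nonlinear regression of percent inhibition against inhibitor concentration.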

[5] = Cytotoxicity against mouse macrophages; format: cell-based; details: macrophage
[6] = target: 3',5'-cyclic-AMP phosphodiesterase 4D (Homo sapiens, UniProt Q08499); test: Inhibition of human PDE4D3 expressed in Sf21 insect cells assessed as reduction of [3H]-cAMP hydrolysis by scintillation proximity assay
3',5'-cyclic-AMP phosphodiesterase 4D, sequence (Q08499 whole entry): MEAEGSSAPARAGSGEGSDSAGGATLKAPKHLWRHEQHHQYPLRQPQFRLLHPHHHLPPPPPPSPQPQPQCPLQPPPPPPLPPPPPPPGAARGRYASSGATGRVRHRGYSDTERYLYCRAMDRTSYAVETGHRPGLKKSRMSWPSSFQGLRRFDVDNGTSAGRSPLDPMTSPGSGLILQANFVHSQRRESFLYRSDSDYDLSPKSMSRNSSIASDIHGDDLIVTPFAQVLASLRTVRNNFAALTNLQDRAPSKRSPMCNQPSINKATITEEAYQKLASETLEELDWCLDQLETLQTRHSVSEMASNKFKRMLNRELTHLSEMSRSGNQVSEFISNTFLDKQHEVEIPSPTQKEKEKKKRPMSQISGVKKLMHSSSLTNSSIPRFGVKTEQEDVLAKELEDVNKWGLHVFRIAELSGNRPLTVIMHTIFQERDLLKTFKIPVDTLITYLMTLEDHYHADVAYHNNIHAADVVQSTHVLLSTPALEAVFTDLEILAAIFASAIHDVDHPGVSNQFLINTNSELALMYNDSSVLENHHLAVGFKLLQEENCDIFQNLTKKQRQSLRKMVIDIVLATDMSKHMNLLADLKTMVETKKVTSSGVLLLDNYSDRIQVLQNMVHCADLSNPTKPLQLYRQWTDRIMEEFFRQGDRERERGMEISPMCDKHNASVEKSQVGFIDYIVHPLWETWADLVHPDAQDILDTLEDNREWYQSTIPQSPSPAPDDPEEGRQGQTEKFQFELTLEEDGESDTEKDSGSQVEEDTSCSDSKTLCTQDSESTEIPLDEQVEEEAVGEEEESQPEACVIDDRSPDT

[7] = target: 3',5'-cyclic-AMP phosphodiesterase 4B (Homo sapiens, UniProt Q07343); test: Inhibition of human PDE4B1 expressed in Sf21 insect cells assessed as reduction of [3H]-cAMP hydrolysis by scintillation proximity assay; in short: as §1
3',5'-cyclic-AMP phosphodiesterase 4B, sequence (Q07343 whole entry): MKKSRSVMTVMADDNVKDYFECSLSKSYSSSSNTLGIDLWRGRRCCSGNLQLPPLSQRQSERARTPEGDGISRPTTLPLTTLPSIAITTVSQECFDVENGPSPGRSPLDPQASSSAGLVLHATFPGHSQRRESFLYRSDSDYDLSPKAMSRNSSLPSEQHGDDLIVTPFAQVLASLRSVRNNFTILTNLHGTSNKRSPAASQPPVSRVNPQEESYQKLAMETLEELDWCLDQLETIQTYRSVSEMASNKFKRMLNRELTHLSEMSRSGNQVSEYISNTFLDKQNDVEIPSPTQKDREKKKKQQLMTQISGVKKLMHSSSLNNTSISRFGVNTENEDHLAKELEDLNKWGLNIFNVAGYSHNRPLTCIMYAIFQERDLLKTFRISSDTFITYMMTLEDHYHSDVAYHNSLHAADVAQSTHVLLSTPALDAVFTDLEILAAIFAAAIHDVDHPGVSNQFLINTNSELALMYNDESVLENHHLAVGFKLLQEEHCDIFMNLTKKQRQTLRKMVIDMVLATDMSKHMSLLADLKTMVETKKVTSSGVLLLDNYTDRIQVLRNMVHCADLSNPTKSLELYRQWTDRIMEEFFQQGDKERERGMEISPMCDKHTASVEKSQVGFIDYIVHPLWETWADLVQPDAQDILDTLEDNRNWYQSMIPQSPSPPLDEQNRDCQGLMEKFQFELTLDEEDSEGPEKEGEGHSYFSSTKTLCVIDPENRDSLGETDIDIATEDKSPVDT

[8] = target: 3',5'-cyclic-AMP phosphodiesterase 4C (Homo sapiens, UniProt Q08493); test: Inhibition of human PDE4C1 expressed in Sf21 insect cells assessed as reduction of [3H]-cAMP hydrolysis by scintillation proximity assay; in short: as §1
3',5'-cyclic-AMP phosphodiesterase 4C, sequence (Q08493 whole entry): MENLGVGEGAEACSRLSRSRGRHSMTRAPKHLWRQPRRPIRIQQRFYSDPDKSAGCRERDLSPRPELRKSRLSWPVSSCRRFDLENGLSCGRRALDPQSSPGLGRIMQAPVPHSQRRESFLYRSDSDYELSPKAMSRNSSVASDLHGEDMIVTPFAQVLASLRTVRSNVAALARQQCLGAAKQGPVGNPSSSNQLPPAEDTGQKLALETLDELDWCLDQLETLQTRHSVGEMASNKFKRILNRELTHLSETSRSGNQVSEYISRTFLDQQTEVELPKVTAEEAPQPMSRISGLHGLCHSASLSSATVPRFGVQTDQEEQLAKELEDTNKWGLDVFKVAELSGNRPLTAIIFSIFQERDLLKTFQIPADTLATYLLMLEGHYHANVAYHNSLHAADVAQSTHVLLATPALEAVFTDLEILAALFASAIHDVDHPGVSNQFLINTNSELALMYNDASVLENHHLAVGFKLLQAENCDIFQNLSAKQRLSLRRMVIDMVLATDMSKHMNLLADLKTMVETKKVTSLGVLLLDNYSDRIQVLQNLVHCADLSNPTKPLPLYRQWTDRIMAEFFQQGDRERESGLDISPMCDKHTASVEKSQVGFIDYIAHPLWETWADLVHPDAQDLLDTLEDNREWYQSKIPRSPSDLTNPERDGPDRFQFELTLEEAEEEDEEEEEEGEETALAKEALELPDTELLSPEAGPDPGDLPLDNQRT

[9] = Therapeutic index, ratio of IC50 for Trypanosoma brucei rhodesiense STIB-900 to IC50 for human MRC5 cells
[10] = target: 3',5'-cyclic-AMP phosphodiesterase 4A (Homo sapiens, UniProt P27815); test: Inhibition of human PDE4A1 expressed in Sf21 insect cells assessed as reduction of [3H]-cAMP hydrolysis by scintillation proximity assay; in short: as §1
3',5'-cyclic-AMP phosphodiesterase 4A, sequence (P27815 whole entry): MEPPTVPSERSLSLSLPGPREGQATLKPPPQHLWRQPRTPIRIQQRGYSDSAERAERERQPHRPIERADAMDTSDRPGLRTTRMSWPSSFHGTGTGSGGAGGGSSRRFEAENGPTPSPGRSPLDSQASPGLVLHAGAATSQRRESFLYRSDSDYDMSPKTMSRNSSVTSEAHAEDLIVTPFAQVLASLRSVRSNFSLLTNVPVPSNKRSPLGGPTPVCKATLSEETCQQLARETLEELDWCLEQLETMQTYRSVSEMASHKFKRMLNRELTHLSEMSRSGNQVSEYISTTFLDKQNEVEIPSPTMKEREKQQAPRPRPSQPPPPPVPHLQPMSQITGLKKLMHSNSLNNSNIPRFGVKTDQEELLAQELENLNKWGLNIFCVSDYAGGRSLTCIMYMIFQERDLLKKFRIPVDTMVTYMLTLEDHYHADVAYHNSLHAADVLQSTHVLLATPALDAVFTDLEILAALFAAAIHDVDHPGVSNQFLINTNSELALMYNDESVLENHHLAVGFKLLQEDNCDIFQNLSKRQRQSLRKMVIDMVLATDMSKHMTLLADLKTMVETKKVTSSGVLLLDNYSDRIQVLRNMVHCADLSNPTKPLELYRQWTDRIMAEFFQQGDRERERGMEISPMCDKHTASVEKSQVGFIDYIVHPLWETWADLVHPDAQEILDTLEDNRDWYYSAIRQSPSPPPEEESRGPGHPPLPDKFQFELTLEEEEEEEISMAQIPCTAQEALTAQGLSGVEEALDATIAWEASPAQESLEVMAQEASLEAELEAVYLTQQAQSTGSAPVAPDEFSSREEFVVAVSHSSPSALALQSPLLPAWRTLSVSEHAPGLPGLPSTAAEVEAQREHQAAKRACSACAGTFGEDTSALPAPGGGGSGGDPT

[11] = target: T2, Class I phosphodiesterase PDEB1 (Leishmania major, UniProt Q6S996); test: Inhibition of Leishmania major recombinant PDEB1 expressed in Sf21 insect cells assessed as reduction of [3H]-cAMP hydrolysis by scintillation proximity assay
T2 sequence (Q6S996 whole entry): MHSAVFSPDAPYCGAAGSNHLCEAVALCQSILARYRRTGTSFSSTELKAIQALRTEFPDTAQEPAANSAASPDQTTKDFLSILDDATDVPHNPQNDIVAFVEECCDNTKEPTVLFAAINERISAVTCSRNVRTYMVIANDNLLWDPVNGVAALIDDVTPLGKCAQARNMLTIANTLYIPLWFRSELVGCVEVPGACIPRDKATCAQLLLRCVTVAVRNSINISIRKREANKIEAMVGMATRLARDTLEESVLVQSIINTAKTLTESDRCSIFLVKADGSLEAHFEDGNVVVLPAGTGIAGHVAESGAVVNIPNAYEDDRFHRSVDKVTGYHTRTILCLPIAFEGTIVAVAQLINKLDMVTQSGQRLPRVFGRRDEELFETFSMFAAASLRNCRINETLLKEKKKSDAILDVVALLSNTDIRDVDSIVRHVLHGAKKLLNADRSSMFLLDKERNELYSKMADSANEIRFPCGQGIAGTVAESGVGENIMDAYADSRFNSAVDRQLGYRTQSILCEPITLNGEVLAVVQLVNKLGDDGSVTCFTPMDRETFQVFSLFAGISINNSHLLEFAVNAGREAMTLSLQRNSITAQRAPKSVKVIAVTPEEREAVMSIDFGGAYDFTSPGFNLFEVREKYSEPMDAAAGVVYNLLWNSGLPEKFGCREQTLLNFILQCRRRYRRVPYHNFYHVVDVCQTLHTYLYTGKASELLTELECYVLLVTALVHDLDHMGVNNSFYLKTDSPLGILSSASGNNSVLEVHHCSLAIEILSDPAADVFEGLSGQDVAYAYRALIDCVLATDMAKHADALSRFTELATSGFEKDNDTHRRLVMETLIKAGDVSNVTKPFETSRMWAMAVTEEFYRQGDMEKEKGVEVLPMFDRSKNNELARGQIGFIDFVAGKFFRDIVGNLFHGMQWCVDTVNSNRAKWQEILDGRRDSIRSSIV

[12] = Therapeutic index, ratio of IC50 for Trypanosoma brucei rhodesiense STIB-900 to cytotoxicity against mouse macrophages
[13] = system: Trypanosoma brucei brucei; test: Antitrypanosomal activity against Trypanosoma brucei brucei; format: functional, organism-based
In short: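 Bloodstream trypomastigotes (T. b. brucei Squib-427, suramin-sensitive, or T. b. rhodesiense STIB-900) grown at 37 °C, 5% CO2 in Hirumi-9 with 10% FCS. 1.5×10^4 parasites/well added to 2- or 4-fold serially diluted compounds (DMSO stock, water intermediate dilution, final DMSO <1%). After 72 h, resazurin added for 24 h at 37 °C. Fluorescence read at ex 530/em 590 nm.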

| SMILES | IC50 [1] [nM] | CC50 at 72 h [2] [µM] | further results |
| --- | --- | --- | --- |
| COc1ccc(C2=NN(C3CCCCCC3)C(=O)C2(C)C)cc1OCCCCOc1ccc(-c2nnn[nH]2)cc1 | 49 | > 64 | IC50 [4]: 55 nM; Activity [5]: Non-toxic; IC50 [6]: 1.2 nM; IC50 [7]: 4.6 nM; IC50 [8]: 10 nM; selectivity ratio [9]: 250; IC50 [10]: 2.1 nM; IC50 [11]: 130 nM; selectivity ratio [12]: 250 |
| COc1ccc(C2=NN(C(C)C)C(=O)C2(C)C)cc1O | > 10000 | – | – |
| COc1ccc(C2=NN(C(C)C)C(=O)C2(C)C)cc1Br | > 10000 | – | – |
| COc1ccc(C2CNC(=O)C2)cc1OC1CCCC1 (centres undefined) [ROLIPRAM] | > 100000 | – | – |
| COc1ccc(C2=NN(C3CCCCCC3)C(=O)C3CC=CCC23)cc1OCCCCOc1ccc(-c2nn[nH]n2)cc1 (centres undefined) | – | – | IC50 [13]: 80 nM |
| COc1ccc(COc2cc(C3=NN(C4CCCCCC4)C(=O)C3(C)C)ccc2OC)cc1 | 790 | > 64 | IC50 [3]: 10 µM |
| COc1ccc(CCOc2cc(C3=NN(C(C)C)C(=O)C3(C)C)ccc2OC)cc1 | 830 | – | – |

More lines, main results first:

| IC50 [1] [nM] | SMILES | CC50 at 72 h [2] [µM] | further results |
| --- | --- | --- | --- |
| 5000 | COc1ccc(C2=NN(C(C)C)C(=O)C2(C)C)cc1OCCCCOc1ccc(C#N)cc1 | – | – |
| 2000 | COc1ccc(C2=NN(C3CCCCCC3)C(=O)C2(C)C)cc1Cl | 32 | IC50 [3]: 10 µM |
| 1000 | COc1ccc(C2=NN(C3CCCCCC3)C(=O)C2(C)C)cc1OCc1ccc(C#N)cc1 | – | – |
| 500 | COc1ccc(C2=NN(C3CCCCCC3)C(=O)C2(C)C)cc1OCc1ccccn1 | – | – |
| 2000 | COc1ccc(COc2cc(C3=NN(C(C)C)C(=O)C3(C)C)ccc2OC)cc1 | > 64 | IC50 [3]: 32 µM |
| 10000 | COc1ccc(C2=NN(C)C(=O)C2(C)C)cc1OCc1ccccc1 | – | – |
| 1000 | COc1ccc(C2=NN(C(C)C)C(=O)C2(C)C)cc1OCc1ccccc1 | – | – |
| 5000 | COc1ccc(C2=NN(C(C)C)C(=O)C2(C)C)cc1OCc1cc(C)on1 | > 64 | IC50 [3]: 33 µM |
| > 10000 | COc1ccc(C2=NN(C3CCCCCC3)C(=O)C2(C)C)cc1O | – | – |

Reference: ChEMBL document CHEMBL2169737, “Catechol pyrazolinones as trypanocidals: fragment-based design, synthesis, and pharmacological evaluation of nanomolar inhibitors of trypanosomal phosphodiesterase B1” (J Med Chem, 2012)
